S100A4 inh HTS: inhibitors of human S100A4 binding to myosin IIA peptide. S100A4/TAMRA-MyoIIA peptide fluorescence polarization. inhibition, % at 10.7 µM. 360,000 tested, 0.14% active. AID 652163;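 active = mean inhibition of at least 70% across replicates, with every replicate also reaching that level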
Target sequence (P26447 whole entry, looked up): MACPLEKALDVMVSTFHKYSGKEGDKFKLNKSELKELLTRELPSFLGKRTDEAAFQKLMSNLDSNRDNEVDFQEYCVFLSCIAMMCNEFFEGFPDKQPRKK
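Material: human S100A4 monomer with TAMRA-labelled myosin IIA peptide; buffer or medium: HEPES pH 7.2 with CaCl2, KCl, NaCl, DTT, Triton; compound dosing: one concentration per compound; schedule: 5 min incubation before reading; benchmarks: neutral control DMSO, positive control TFP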
FGF22 binding: binders of recombinant human FGF22 by thermal shift; Q9HCT0; SYPRO orange fluorescence; percent of sucrose octasulfate shift, DMSO zero; activity (Tm shift, normalised), % at 9.99 µM; 340,000 tested, 1.5% active;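 active = mean Tm shift, scaled 0 neutral to 100 positive control, at about 1.3% or above, every replicate too, limit read from the data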
Target sequence (Q9HCT0 whole entry, looked up): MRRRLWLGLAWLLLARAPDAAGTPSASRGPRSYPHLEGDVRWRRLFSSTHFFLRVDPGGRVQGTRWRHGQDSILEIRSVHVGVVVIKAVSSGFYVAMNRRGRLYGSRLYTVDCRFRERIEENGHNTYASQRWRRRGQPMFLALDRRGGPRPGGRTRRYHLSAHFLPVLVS
miR122 inh: blocks miR-122 activity in Huh7 sensor cells; 340,000 tested, 0.3% active; activation (reporter increase), % at 12.5 µM; Huh7 miR-122 Renilla luciferase sensor, 48 h; neutral wells = 0, positive control = 100;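 active = mean replicate activation score at least 90 and every replicate individually at or above 90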;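 note: higher luciferase means less miR-122 activity so hits act as miR-122 inhibitors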
SIRT5 block: sirtuin-5 (human) deacylase inhibition; inhibition, % at 15 µM; AID 652115; 330,000 tested, 1.1% active; Purified SirT5, succinyl-peptide AMC, trypsin-coupled fluorescence; Q9NXA8; in the data active = inhibition above about 15%
Target sequence (Q9NXA8 whole entry, looked up): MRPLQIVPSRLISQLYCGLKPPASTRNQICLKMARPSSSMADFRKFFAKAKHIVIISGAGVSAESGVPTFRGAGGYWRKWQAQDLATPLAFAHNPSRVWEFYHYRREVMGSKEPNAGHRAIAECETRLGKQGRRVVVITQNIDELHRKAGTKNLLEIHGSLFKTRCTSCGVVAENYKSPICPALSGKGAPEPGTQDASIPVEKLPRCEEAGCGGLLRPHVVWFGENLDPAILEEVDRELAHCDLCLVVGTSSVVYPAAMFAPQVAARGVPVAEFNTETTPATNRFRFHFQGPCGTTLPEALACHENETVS
E-selectin induc: E-selectin induction on HUVECs | P16581 | HUVEC E-selectin immunofluorescence imaging; normalized: neutral wells 0, TNF-alpha wells 100 | activation, % at 7.58 µM | 260,000 tested, 0.37% active | AID 686992;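 active = mean E-selectin-positive cell signal at least 10% of the positive control, reached in at least 60% of replicates, without over 20% cell loss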
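Material: HUVEC primary endothelial cells; Amount: 3,000 cells per well; Dosing: single concentration; Medium: EGM-2 growth medium on 0.1% gelatin-coated wells; Read-out basis: percent E-selectin-positive cells; Signal: immunofluorescence imaging; Control set: TNF-alpha, DMSO.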
Hits are given with their value; n = inactive; x = no result shown; ! = repeats disagree. Compounds with a hit are over-represented: about 2.5% of the library has one in this group of screens.

SMILES	S100A4 inh HTS	FGF22 binding	miR122 inh	SIRT5 block	E-selectin induc
CN(C)CC(=O)Nc1ccc2c(c1)[C@@H]1C[C@H](CC(=O)NCc3cc(F)ccc3F)O[C@H](CO)[C@@H]1O2	n	n	n	n	n
COc1ccc(-c2ccc3c(c2)C2CC3CCN2C(=O)C(C)(C)C)cc1 (centres undefined)	n	n	n	n	x
COc1ccc(NC(=O)Nc2ccc3c(c2)CC(=O)N([C@@H](C)CO)C[C@H](C)[C@@H](CN(C)C(=O)Nc2ccc4c(c2)OCO4)O3)cc1	n	n	n	n	n
CCCC(=O)Nc1ccc2c(c1)C(=O)N(C)C[C@@H](OC)[C@@H](C)CN(C)[C@@H](C)CO2	n	n	n	n	n
CCN(Cc1cnn(C)c1)C(=O)c1ccc(OC2CCN(S(=O)(=O)N(C)C)CC2)cc1	n	44	x	n	n
O=C(NC[C@@H]1CC[C@@H]2[C@@H](CN2Cc2ccccc2F)O1)C1CC1	n	x	x	n	x
C[C@@H]1CCCCO[C@@H](CN(C)Cc2ccncc2)[C@H](C)CN([C@@H](C)CO)C(=O)c2cc(NS(=O)(=O)c3cn(C)cn3)ccc2O1	n	n	n	n	n
CNC[C@@H]1Oc2ccc(NC(=O)NC3CCCCC3)cc2CC(=O)N([C@@H](C)CO)C[C@@H]1C	n	n	n	n	n
C[C@H]1CN([C@@H](C)CO)C(=O)Cc2cc(NS(=O)(=O)c3ccc(F)cc3)ccc2O[C@@H]1CN(C)Cc1ccc(C(F)(F)F)cc1	n	n	n	20	n
O=C(Nc1ccc(F)cc1)N[C@@H]1CC[C@H](CCn2cc(-c3ccc(F)cc3)nn2)O[C@@H]1CO	n	n	x	n	n
COc1ccc(C)cc1S(=O)(=O)NC1CCCCCC1	n	n	101.0	n	n
CCC(CC)NC(=O)Nc1cccc(C)c1C	n	43	x	n	n
Cc1ccc(Nc2ccc(N)cc2S(=O)(=O)O)cc1	n	n	x	56	x
C[C@@H]1CN([C@@H](C)CO)C(=O)c2cc(NC(=O)Nc3ccccc3)ccc2O[C@@H](C)CCCCO[C@H]1CN(C)Cc1ccc(C(F)(F)F)cc1	x	n	n	x	n
C/C=C/c1ccc([C@@H]2[C@H](CO)N3C(=O)CN(C(=O)Nc4ccccc4F)C[C@@H]23)cc1	n	n	x	n	n
O=C(c1ccccc1)N1C[C@@H]2[C@H](c3ccccc31)[C@H](CO)N2C(=O)Nc1ccccc1Cl	n	n	n	n	n
CC(C)(CO)CNC(=O)CCc1nnc(Cc2ccc(-c3ccccc3)cc2)o1	n	n	x	25.6	x
COc1ccc(S(=O)(=O)Nc2ccc3c(c2)C(=O)N([C@H](C)CO)C[C@@H](C)[C@H](CN(C)S(=O)(=O)c2ccc(F)cc2)OCCCC[C@H](C)O3)cc1	n	n	n	n	n
COc1ccc(CNC(=S)NCc2ccc(OC(C)C)cc2)cc1	n	43	n	n	x
O=[N+]([O-])c1ccc(N/N=C/c2c[nH]c3ccccc23)c(S(=O)(=O)Nc2ccc(Cl)cc2)c1	x	x	162.0	x	x
O=C(N/N=C/C(Br)=C\c1ccccc1)c1cccs1	n	n	n	20	x
C[C@@H]1CN([C@H](C)CO)C(=O)c2cc(/C=C/c3ccccc3)cnc2O[C@@H]1CN(C)C(=O)c1ccc2c(c1)OCO2	n	n	n	n	n
O=C(O)c1cc(N2C(=O)C3CCCCC3C2=O)ccc1NCc1cccnc1 (centres undefined)	n	n	n	21	n
C[C@H](CO)N1C[C@H](C)[C@H](CN(C)Cc2ccc(Cl)c(Cl)c2)OCCCC[C@H](C)Oc2ccc(NS(C)(=O)=O)cc2C1=O	n	x	x	n	n
O=C(Cc1cccc2ccccc12)NN1C(=O)CSC1=S	n	44	x	n	n
SMILES	S100A4 inh HTS	FGF22 binding	miR122 inh	SIRT5 block	E-selectin induc
COc1ccc(S(=O)(=O)Nc2ccc3c(c2)C(=O)N([C@H](C)CO)C[C@@H](C)[C@@H](CN(C)Cc2ccccc2)OCCCC[C@H](C)O3)cc1	x	n	n	x	n
CC(C)=CCN1CCN(Cc2cn(C(C)C)c3ccccc23)CC1CCO (centres undefined)	n	n	n	22	x
OC[C@@H]1[C@@H](c2ccccc2)C2(CN(CC3CC3)C2)N1Cc1ccc(F)cc1	n	n	x	n	n
CN(C)CC#Cc1ccc([C@@H]2[C@@H](CO)N3C(=O)CN(C(=O)Cc4cccnc4)C[C@H]23)cc1	n	x	x	n	n
O=C(COc1ccc(C(=S)N2CCOCC2)cc1)Nc1ccccc1C(F)(F)F	n	44	x	n	x
O=C(NNS(=O)(=O)c1ccccc1)c1ccc(F)cc1	n	n	n	n	x
O=C(CN1C(=O)NC2(CCCCCC2)C1=O)Nc1ccccc1[N+](=O)[O-]	n	n	158.7	n	n
CC(C)NC(=O)Nc1ccc2c(c1)C(=O)N([C@H](C)CO)C[C@@H](C)[C@@H](CN(C)S(=O)(=O)c1ccc(Cl)cc1)O2	n	n	n	n	n
COc1ccc(NC(=O)N[C@@H]2CC[C@H](CCn3cc(-c4ccc(F)cc4)nn3)O[C@H]2CO)cc1	n	n	x	n	n
CC[N+](CC)(CCCCS(=O)(=O)[O-])CCNP1(=O)C=C(c2ccccc2)OC(c2ccccc2)=C1	n	44	n	n	x
COCC(=O)N1CC[C@@H]2[C@H]1c1cc(-c3cccc(C#N)c3)ccc1N[C@@H]2CO	n	n	n	n	n
C[C@H]1CN([C@@H](C)CO)C(=O)c2cc(NC(=O)Nc3ccccc3)ccc2O[C@@H]1CN(C)C(=O)Nc1ccc(C(F)(F)F)cc1	n	n	n	n	40.4
Cc1ccc(NC(=O)C2CCCN2C(=O)NC2CCCCC2)cc1F (centres undefined)	n	43	n	x	n
Cc1ccccc1/C=C/C(=O)N1CCOCC1	n	43	n	n	x
CS(=O)(=O)c1ccc(Cl)c(NC(=O)COC(=O)CNC(=O)c2ccccc2)c1	n	43.7	x	n	n
CCN(CC)S(=O)(=O)c1ccc(N2CCOCC2)c(NS(=O)(=O)c2ccc(C(C)C)cc2)c1	n	n	106	n	n
COc1ccc(C(=O)N/C(=C\c2cc(OC)c(OC)cc2[N+](=O)[O-])C(=O)NCC(=O)O)cc1	n	43	n	n	n
COc1ccc(-c2cc3ccc(OC)cc3cn2)cc1	n	n	n	n	n
OC[C@H]1[C@@H](c2ccc(-c3cccc(F)c3)cc2)[C@H]2CN(CCC(F)(F)F)CCCCN21	n	n	n	24.2	n
CC1N(C)c2cc(NC(=O)c3ccco3)ccc2C1(C)C (centres undefined)	179.6	n	x	n	x
CC(OC(=O)c1oc2ccccc2c1COc1ccccc1)C(=O)NC(N)=O (centres undefined)	n	43.2	n	n	n
CN1c2ccc(-c3ccc(C#N)cc3)cc2[C@H]2[C@H](CCN2S(=O)(=O)c2cccc(F)c2)[C@H]1CO	n	n	n	n	n
CCC(C)[C@H](NC(=O)N1CCn2c1nc1ccccc12)C(=O)NCCc1ccc(OC)c(OC)c1 (some centres undefined)	n	n	n	n	x
COCC#Cc1ccc2c(c1)O[C@H](CN(C)CC1CC1)[C@H](C)CN([C@@H](C)CO)S2(=O)=O	n	n	x	n	n
COc1ccc(Nc2nc3c(C)cccc3cc2C#N)cc1	n	43.0	x	n	n
Cc1noc(C)c1NC(=O)N(C)C[C@H]1Oc2c(NS(=O)(=O)c3cn(C)cn3)cccc2C(=O)N([C@H](C)CO)C[C@H]1C	n	n	n	n	n
COc1ccccc1-c1cc(C(=O)NC(C)C)no1	n	n	n	22	x
CCOP(=O)(O)c1cccc(OCCOCCOc2cccc(P(=O)(O)OCC)c2)c1	n	44	n	n	x
